As usually defined, the viability is a per cent measure of how many cells are alive, often set against a control.

Among the data in PubChem BioAssay AID504829 (Southern Research Specialized Biocontainment Screening …, 2011) are viability (protection from CPE) and viability values, retold here.

The test system of the test is HEp-2 RSV CPE, time of addition, CellTiter-Glo viability. As to the kind of experiment: HEp-2 viability after RSV infection, timed dosing – cell-based, time of addition, mechanism study for RSV inhibitor project (AID 504829). As to conditions: at 25 µM, stronger effect = higher value. The method, boiled down:
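System: HEp-2 human cell line, virus-infected | Doses: 25 µM single dose, 0.5% DMSO | Times: 6-day incubation at 37 °C after infection | Signal: ATP-based luminescence with CellTiter-Glo reagent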

Where [1] appears, read: measured here: added 1 h before infection.
[2] abbreviates: measured here: added 1 h post infection.
The mark [3] stands for this setting: measured here: added 7 h post infection.
The mark [4] stands for this setting: measured here: added 21 h post infection.
Where [5] appears, read: measured here: added 24 h post infection.

On to `Cc1ccc(NC(=O)[C@@H]2CCCN2S(=O)(=O)c2cccc3cccnc23)c(C)c1`, for which the viability (protection from CPE) is 77.1%. Further, the viability under setting [1] is 87.5%. For the same compound, the viability under setting [2] was determined as 56%. Further, the viability under setting [3] came out at 51.8%. This compound displayed a viability under setting [4] of 29%. The compound further registered a viability under setting [5] of 23.1%.
For the compound `COc1ccc(C)c(NC(=O)[C@@H]2CCCN2S(=O)(=O)c2cccc3cccnc23)c1`, the viability (protection from CPE) is 81.8%. Under setting [1], the viability was found to be 90.4%. The compound further showed a viability under setting [2] of 63.3%. Besides, the viability under setting [3] worked out at 52.1%. Under setting [4], this compound showed a viability of 34.3%. In addition, the viability under setting [5] is 24.8%.
In the case of `Cc1ccc(C)c(NC(=O)[C@@H]2CCCN2S(=O)(=O)c2cccc3cccnc23)c1`, the viability (protection from CPE) is 91.4%. Under setting [1], this compound had a viability of 91.6%. In addition, the viability under setting [2] turned out to be 61.7%. This compound also came in with a viability under setting [3] of 49.6%. For the same compound, under setting [4], the viability amounted to 35.1%. The viability under setting [5] was found to be 27.7%.
